Experimental data published in paper PMC11429891 (bioRxiv, 2024).
One block for each compound: values may come before it. Bridge positions count the residues as written; N and C are the ends. Peptide text beside a SMILES is read from it.

Key:
human recombinant SNAP25 = human recombinant SNAP25 (Homo sapiens, UniProt P60880); experiment: Quartz crystal microbalance binding to SNAP25
How it was run: (§1)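 The 5 MHz Cr/Au quartz crystal was cleaned with isopropanol, ethanol and water. It was treated with 20 mM mercaptopropanesulfonate in 10 mM H₂SO₄ for 30 min, then with 10 µM (monomer) poly(allylamine hydrochloride) at pH 8 for 10 min. Human recombinant SNAP25 or BSA was deposited at 0.01 mg/mL for 10 min. After a baseline in 500 µL PBS, 50 µL of 300 µM peptide stock in PBS was added and mass change recorded.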

AD brain vasculature = conditions: ref [9], cited from earlier work
U87MG cells [1] = experiment: Viability without laser irradiation; type: cell-based; conditions: up to 30μM, 30 min at 37°C, no laser irradiation, 24 h, MTS
[2] = system: adhesion of U87MG cells to collagen VI; experiment: U87MG adhesion to collagen VI-coated plates; type: cell-based; conditions: CES 30μM, 24 h, then 48 h, DAPI nuclei count
How it was run: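 Wells were coated with collagen VI (5 µg/cm² from 50 µg/ml in 500 mM acetic acid) for 1 h at room temperature, then washed with PBS. U87MG cells were seeded with or without anti-SNAP25 antibody (5 µg/mL) or 30 µM test peptide. Medium was changed at 24 h and culture continued 48 h. Cells were fixed in 4% PFA, blocked and DAPI-stained, and nuclei were counted per image area (1.2 mm²).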

[3] = Quartz crystal microbalance, PAH control layer; type: binding; conditions: label-free, peptide 30μM final in PBS
[4] = Quartz crystal microbalance, PAH-BSA control multilayer; type: binding; conditions: label-free, peptide 30μM final in PBS
How it was run: as §1

[5] = system: connective tissue growth factor (CTGF) bound to the vascular extracellular matrix; conditions: ref [9]; cited from earlier work
healthy brain = experiment: In vivo homing, healthy brain; set-up: species or system mice; conditions: 30 nmoles i.v., 60 min circulation, n=3
How it was run: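 Healthy (non-tumor) mice received FAM-labelled peptide, 30 nmol i.v. in PBS, for 60 min. Mice were perfused with PBS, and brains were fixed in 4% PFA, cryoprotected in sucrose and embedded in OCT. Sections were stained without permeabilization for FAM and SNAP25 (primary 1/100 overnight at 4°C, secondary 1/200). n=3.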

Casein = experiment: ELISA binding to casein-coated plates; conditions: plates coated with Casein, FAM-labeled peptide
recombinant SNAP25 [6] = experiment: ELISA binding to SNAP25-coated plates; set-up: species or system human; conditions: plates coated with recombinant SNAP25, FAM-labeled peptide
MCF10CA1a tumors = experiment: In vivo homing, orthotopic MCF10CA1a breast tumors; set-up: species or system athymic nude mice, human triple-negative breast cancer cells; conditions: 30 nmoles i.v., 60 min circulation, n=3
How it was run: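 Orthotopic breast tumors: athymic nude mice were given 2×10^6 MCF10CA1a cells in PBS into the mammary gland and used 14 days later. FAM-labelled peptide (30 nmol in PBS) was injected i.v. and circulated 60 min, followed by PBS perfusion, overnight 4% PFA fixation, sucrose and OCT embedding. 10 µm sections were immunostained for FAM without permeabilization. n=3.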

[7] = system: intracranial U87MG glioblastoma; experiment: In vivo homing, intracranial U87MG glioblastoma; set-up: species or system mice (female athymic nude), human U87MG xenograft; conditions: 30 nmoles i.v., 60 min circulation
How it was run: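 Tumors were induced in female athymic nude mice by intracranial injection of 3×10^5 U87MG cells into the right striatum (2 mm lateral, 2 mm posterior to bregma, 2.5 mm deep) and grown 9 days. Mice received FAM-labelled peptide, 30 nmol in PBS i.v., for 60 min, then PBS perfusion, 4% PFA fixation, sucrose and OCT. 10 µm sections were stained without permeabilization for FAM with CD31 or SNAP25. n=3.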

WT-GBM tumors = experiment: In vivo homing, WT-GBM glioblastoma model; set-up: species or system mice (Fox/Nu); conditions: 30 nmoles i.v., 60 min circulation, n=3
How it was run: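 Fox/Nu mice received 7×10^5 WT-GBM cells stereotactically into the right striatum and were used 6-7 days later. FAM-labelled peptide (30 nmol in PBS) was given i.v. and circulated 60 min. Mice were perfused intracardially with PBS, and organs were fixed in 4% PFA pH 7.4 overnight, sucrose-cryoprotected and OCT-embedded. 10 µm sections were stained without permeabilization for FAM and CD31 (primary 1/100 overnight 4°C; secondary 1/200). n=3.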

HEK293T cells = experiment: Photodynamic cytotoxicity; type: cell-based; conditions: 3μM conjugate, 30 min, 3 washes, 690nm laser 10 J/cm^2 (160 mW/cm^2), 24 h, MTS
How it was run: (§2)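 Cells (30.000/well) were attached overnight, then exposed 30 min to peptide–verteporfin conjugates at 3 µM final. Wells were washed 3× with full medium and refreshed. Irradiation used a 690 nm laser, 10 J/cm² at 160 mW/cm². After 24 h further culture, viability was measured by MTS/PMS (2 h, 37 °C, 5% CO₂), reading absorbance at 492 nm.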

SK-N-AS cells = experiment: Photodynamic cytotoxicity; type: cell-based; conditions: 3μM conjugate, 30 min, 3 washes, 690nm laser 10 J/cm^2 (160 mW/cm^2), 24 h, MTS
How it was run: as §2

U87MG cells [8] = experiment: Photodynamic cytotoxicity; type: cell-based, human; conditions: 24 h, MTS
How it was run: as §2

LN229 cells = experiment: Photodynamic cytotoxicity; type: cell-based; conditions: 3μM conjugate, 30 min, 3 washes, 690nm laser 10 J/cm^2 (160 mW/cm^2), 24 h, MTS
How it was run: as §2

recombinant SNAP25 [9] = experiment: Binding of SNAP25 to ECM array; set-up: species or system human; conditions: recombinant SNAP25 1/200, overnight 4°C, A488 anti-SNAP25 detection
How it was run: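 Array slide of ECM proteins (collagens I, III, IV, V, VI, fibronectin, laminin, vitronectin, tropoelastin) washed in PBS and PBST, then blocked 1 h at room temperature in 5% BSA/5% FBS in PBST. Human recombinant SNAP25 was applied at 1/200 in 1/5-diluted blocking buffer overnight at 4°C. Bound protein was detected with A488 anti-SNAP25 at 1/200 overnight at 4°C, then imaged by fluorescence in the green channel.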

U87MG cells [10] = experiment: U87MG cell culture on collagens V and VI, morphology; type: cell-based; conditions: versus plastic (colonies); 5μg/cm^2 collagen coating
How it was run: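 Plates were coated for 1 h at room temperature with bovine collagen VI or human collagen V (5 µg/cm², from 50 µg/ml in 500 mM acetic acid) and washed twice with PBS. U87MG cells were seeded and grown 24 h, then given fresh medium for another 48 h. Cells were fixed in 4% PFA, blocked, DAPI-stained and imaged by fluorescence microscopy.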

recombinant SNAP25 [11] = experiment: Surface plasmon resonance, immobilized SNAP25; type: binding, human; conditions: read-out: KD (estimative), SPR; one-to-one model, SNAP25 via His-Tag/Ni-NTA, collagen 20μg/ml, 20 °C, OpenSPR
How it was run: (§3)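 SPR was run at 20 °C on an NTA sensor chip conditioned with 10 mM HCl, 200 mM imidazole and EDTA, then activated with 40 mM NiCl₂. His-tagged ligand was captured on channel 2 only: human recombinant SNAP25 at 150 µg/mL, or the control mouse M-CSF (28 kDa, 9-His) at 10 µg/mL. Collagen V or VI at 20 µg/ml in PBS flowed through both channels at 20 µl/min. Data were fitted to a one-to-one model.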

[12] = system: control protein (recombinant mouse macrophage colony-stimulating factor (M-CSF)); experiment: Surface plasmon resonance, control protein; type: binding; conditions: control protein of similar molecular weight, immobilized in the same way, 20 °C
How it was run: as §3

Chain of human recombinant SNAP25 (P60880 whole entry): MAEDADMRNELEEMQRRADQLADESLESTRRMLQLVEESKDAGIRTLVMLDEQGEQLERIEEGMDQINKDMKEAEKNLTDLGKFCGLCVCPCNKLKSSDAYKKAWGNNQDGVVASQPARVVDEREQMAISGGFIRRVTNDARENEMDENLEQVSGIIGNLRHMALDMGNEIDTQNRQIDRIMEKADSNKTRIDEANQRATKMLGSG

Compound: CC(=O)N[C@H]1CSSC[C@@H](C(N)=O)NC(=O)[C@H](CCC(=O)O)NC(=O)[C@H](CO)NC(=O)[C@H](CC(C)C)NC(=O)[C@H](CC(C)C)NC(=O)[C@@H]2CCCN2C(=O)[C@H](CO)NC(=O)[C@H](CCC(=O)O)NC1=O [CES] (Ac-CESPLLSEC-NH2; disulfide 1-9)
Kd (human recombinant SNAP25): 24 nM | dissociation rate upon washing with PBS, QCM (human recombinant SNAP25; SNAP25 on PAH layer, washing with PBS): slow dissociation rate | homing to blood vessels of AD brain (AD brain vasculature; genetically modified mouse AD model, in vivo phage library screen, will be reported elsewhere): specifically accumulates (homes) in the blood vessels of AD brain | cytotoxicity of peptide alone, U87MG (U87MG cells [1]): did not elicit cytotoxicity | effect on adhesion of U87MG cells to collagen VI-coated plates [2]: affected the adhesion of U87MG cells to collagen VI-coated plates | binding to control layer PAH, QCM [3]: did not bind to the control layers | binding to control multilayer PAH-BSA, QCM [4]: did not bind to the control layers

Compound: CDAGRKQKC [reference compound]
recognition of AD brain vasculature (AD brain vasculature; mouse AD model): recognize the vasculature of AD brain very early in the development of the disease | target molecule (receptor) [5]: connective tissue growth factor (CTGF) bound to the vascular extracellular matrix

Compound: FAM-iRGD: FAM-labeled iRGD, another peptide with similar molecular weight and isoelectric point [reference compound]
binding to SNAP25, ELISA (recombinant SNAP25 [6]): did not bind to SNAP25

Compound: Vert-Ahx-CESPLLSEC-NH2 (disulfide) [CES-V]
toxicity, irradiated, HEK293T (HEK293T cells): no toxicity | toxicity, irradiated, SK-N-AS (SK-N-AS cells): no toxicity | toxicity, irradiated, U87MG (U87MG cells [8]; 3μM conjugate, 30 min, 3 washes, 690nm laser 10 J/cm^2 (160 mW/cm^2)): significant toxicity | difference in toxicity between irradiated CES-V and irradiated CtrlPep-V (U87MG cells [8]; 3μM, 690nm laser, compared across U87MG, LN229, SK-N-AS, HEK293T): only reached significance for U87MG | toxicity, irradiated, LN229 (LN229 cells): significant toxicity

Compound: collagen III: ECM protein on array
binding of SNAP25 to ECM proteins, array (recombinant SNAP25 [9]): non-binding

Compound: collagen IV: ECM protein on array
binding of SNAP25 to ECM proteins, array (recombinant SNAP25 [9]): non-binding

Compound: collagen V: Human type V Collagen-Lyophilized (Southern Biotech, Cat # 1270–01)
U87MG growth morphology on collagen-coated plates (U87MG cells [10]): formed monolayers and presented particles attached to the plate | Kd (recombinant SNAP25 [11]): 7200 nM | binding of SNAP25 to ECM proteins, array (recombinant SNAP25 [9]): binding of SNAP25 to collagens V and VI | binding to control protein, SPR [12]: no binding

Further lines, with some results ahead:

binding to Casein, ELISA (Casein): not to Casein | binding to SNAP25, ELISA (recombinant SNAP25 [6]): bound to SNAP25
Compound: FAM-Ahx-CESPLLSEC-NH2 (disulfide) [FAM-CES]
homing to healthy brain (healthy brain): no homing to healthy brain | tumor homing, orthotopic breast cancer (MCF10CA1a tumors): no tumor homing | co-distribution with blood vessel marker CD31 in U87MG tumor ([7]; n=3, FAM/CD31 immunostaining): co-distributing with the blood vessel marker CD31 | colocalization with SNAP25 in U87MG tumors ([7]; n=3, FAM/SNAP25 immunostaining): apparent colocalization with SNAP25 in U87MG tumors | colocalization with CD31 in WT-GBM (WT-GBM tumors): showed colocalization with CD31 | homing to WT-GBM tumors (WT-GBM tumors): targeted WT-GBM tumors

binding of SNAP25 to ECM proteins, array (recombinant SNAP25 [9]): non-binding
Compound: collagen I: ECM protein on array

Kd (recombinant SNAP25 [11]): 15 nM | binding of SNAP25 to ECM proteins, array (recombinant SNAP25 [9]): binding of SNAP25 to collagens V and VI | binding to control protein, SPR [12]: no binding
Compound: collagen VI: Bovine Type VI Collagen-Solution (Southern Biotech Cat # 1300–02S)
U87MG growth morphology on collagen-coated plates (U87MG cells [10]): formed monolayers and presented particles attached to the plate
